This is an account of results in the EternaBench riboswitch data.

The subject of the series is MS2 coat protein. The series is described as follows: apparent Kd, MS2 coat protein; higher = weaker binding; RNA-MaP array. Put shortly:
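Apparent Kd was taken as the median of binding curves fitted cluster by cluster. The designed RNAs were made by transcription of sequenced DNA templates on an Illumina sequencing chip and exposed to fluorescently labeled MS2 coat protein (1.5 nM to 3 μM) at room temperature, with or without input ligand, for 0.8–1.5 h at the lowest and 10–20 min at the highest concentrations. Any design measured on fewer than 10 clusters was left out.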

Setting [1] is: designed as: OFF switch for flavin mononucleotide, no ligand.
Where [2] appears, read: ligand present: flavin mononucleotide, designed as: OFF switch for flavin mononucleotide.
[3] abbreviates: designed as: OFF switch for theophylline, no ligand.
Where [4] appears, read: ligand present: theophylline, designed as: OFF switch for theophylline.
[5] abbreviates: designed as: ON switch for flavin mononucleotide, no ligand.
Setting [6] is: ligand present: flavin mononucleotide, designed as: ON switch for flavin mononucleotide.
Setting [7] is: designed as: OFF switch for tryptophan, no ligand.
Where [8] appears, read: ligand present: tryptophan, designed as: OFF switch for tryptophan.

Broadly, the apparent Kd is a dissociation constant that holds for the conditions of the assay. Consider “GAUAAAGCAGGAUAUACAUACCGGCCAUGACUAAAAGAAGGACAUGAGGAUCACCCAUGUAGAAGGGCUUAAAA”, for which the “apparent Kd” value by setting is: under setting [1], 0.0157 µM; under setting [2], 0.0305 µM.

With “AACACACCAAAUGAUACCAGCUACAACAUGAUACAAAACCACAUGAGGAUCACCCAUGUAAGCCCUUGGCAGCAUACUACUGUAA”, the “apparent Kd” value turned out to be 0.0181 µM under setting [3] and 0.0425 µM under setting [4].

Consider “AUCGGCGCACAGAAGGGACGAUCAAACUGCUGAUCACAUGAGGAUCACCCAUGUUGUUUGGAUAGUCAGGAUAUGUUGACCAUG”, for which the “apparent Kd” value worked out at 0.0176 µM under setting [1] and 0.016 µM under setting [2].

For the sequence “CGGCUCAUAAUGGAUACCAGUCCAGCAUAGAAACCUUGACACAUGAGGAUCACCCAUGUUGACCCUUGGCAGCCAUUGAUCAUAC”, the “apparent Kd” value was 0.0224 µM under setting [3] and 0.133 µM under setting [4].

With “GCGUGAGCGACGUGUCUUCCACAUGAGGAUCACCCAUGUCGCAGAAGGACUUGAAUCGUAUUAAAGUAGGAUAUGCGUAGGACG”, the “apparent Kd” value under setting [5] was found to be 0.0383 µM and the “apparent Kd” value under setting [6] is 0.029 µM.

Consider “AGAUCCUAAGUAAGGAUAUACCUCGCACACAAGUCGUAGAAGGUACAUGAGGAUCACCCAUGUAGGAAAGUACU”, for which the “apparent Kd” value is, setting by setting: under setting [1], 0.0124 µM; under setting [2], 0.0153 µM.

Take “UCACUCUGCCGAGGAUAUGCUGGGUCUGACAUGAGGAUCACCCAUGUAACGGGCAGAGUGUUCCAGCAGAAGGCGGCCAGUACC”: the “apparent Kd” value reads like this: under setting [5], 0.0425 µM; under setting [6], 0.0446 µM.

As to “UGUAGACAUGAGGAUCACCCAUGUGCAACUGCAACAGGAUAUAGGGAGCGAUAGGAACGCCUAGAAGGGUUGAUCU”, the “apparent Kd” value came out at 0.0283 µM under setting [5] and 0.0246 µM under setting [6].

On to “CCGCCUCGCGUCAGGAUAUGUAACAAUUGUCAAAUACAGAAGGGACAUGAGGAUCACCCAUGUUUACAUACCAA”, for which the “apparent Kd” value came to 0.018 µM under setting [1] and 0.0422 µM under setting [2].

Consider “CCAUGAAGCGAGGAUAUUCUCACUGCCAAGUUGGAAGAAGGCGCUACAUGAGGAUCACCCAUGUAGUCAGUCCG”, for which the “apparent Kd” value runs as follows: under setting [1], 0.00507 µM; under setting [2], 0.00532 µM.

On to “AACGUACAUGAGGAUCACCCAUGUGAGGAUAUGCCUAAAGAGUUCUAAGCAUCCAAGGGCAGAAGGCACAUGAA”, for which the “apparent Kd” value came out at 0.0991 µM under setting [1] and 0.14 µM under setting [2].

With “ACAGAACGAGGAUAUCCACUUUGAUACAUGAGGAUCACCCAUGUCCUGAAAGUGUUUCAGGGAGAAGGCGUACCUA”, the “apparent Kd” value under setting [1] was 0.018 µM.

“UCAUGAAAGUCAGGAUAUGGCCACAUGAGGAUCACCCAUGUUUGCUUUAUCGAGCGAAACUGAGACCAGAAGGGACGGACAUUC”: the “apparent Kd” value under setting [5] amounted to 0.0208 µM and the “apparent Kd” value under setting [6] was 0.0111 µM.

Take “UACAUUAUAGAGAAGGAUUACUCACACAUGAGGAUCACCCAUGUGUCCAUCAUGGCUGUAGGUUAAUAGGAUAUCUUAGAAGUG”: the “apparent Kd” value runs as follows: under setting [1], 0.0641 µM; under setting [2], 0.155 µM.

Turning to “AAACUGAUCUUCAGGAGUCACUAUAUCUCCCGAGGACCGGUACGGCCGCCACUCGAACGUUUACAUGAGGAUCACCCAUGUGACU”, the “apparent Kd” value is, setting by setting: under setting [7], 0.0148 µM; under setting [8], 0.0196 µM.

As for “AGGAGGCAUAAGAAGGGUACAUGUAUUGGGUGUACAGGAUAUUACAGGUGCCGCACAUGAGGAUCACCCAUGUUAUCAUUGUGC”, the “apparent Kd” value under setting [1] came to 0.0391 µM and the “apparent Kd” value under setting [2] came out at 0.034 µM.

Take “CUCGUACAUGAGGAUCACCCAUGUCAGGAUAUUACUGUCGAGUCCAAAACUAGAAAGGUAAGAAGGGACACAUU”: the “apparent Kd” value under setting [1] came out at 0.0133 µM and the “apparent Kd” value under setting [2] was found to be 0.0178 µM.

Turning to “CGCGAGACGGCGGCCGCCACUUGUUGUUGGAAACUCGAGUUACAUGAGGAUCACCCAUGUCCUUAAAGGACCGGGCCGUAAGUAA”, the “apparent Kd” value was 0.226 µM (designed as: ON switch for tryptophan, no ligand) and 0.164 µM (ligand present: tryptophan, designed as: ON switch for tryptophan).

Take “UCGAGUGGGCAGAAGGUGUCGGACUAUACAUGAGGAUCACCCAUGUGGAAACCUCCCGGUUUGAACAAGGAUAUGCCUCGUAAA”: the “apparent Kd” value under setting [5] was determined as 0.0956 µM and the “apparent Kd” value under setting [6] was 0.0714 µM.

Turning to “GAAAGGUGAGGAUAUACAUGAGGAUCACCCAUGUGUAGAAAUAGAAAGAAAAUCUCAAGUAGAAGGCACAAACA”, the “apparent Kd” value was 0.0113 µM under setting [1] and 0.0137 µM under setting [2].

As to “AGCUCGUAGACAUGAGGAUCACCCAUGUAGAUCAAGAAAUUCAAGGAUAUUGGGAGUAAGCCGUGCAAGAAGGUGAGACUAGAU”, the “apparent Kd” value under setting [5] was determined as 0.057 µM and the “apparent Kd” value under setting [6] was 0.0452 µM.

Turning to “CUUGUACAUGAGGAUCACCCAUGUGUCCGUAUCAAAGGAUAUAGCAUAUUCGCAGUGGUGCUAGAAGGUUGUAUAC”, the “apparent Kd” value turned out to be 0.0209 µM under setting [5] and 0.0105 µM under setting [6].

As to “UAACGUAGCCGAGGAUAUAGUAGCGAUCAACAGAAACAUGAGGAUCACCCAUGUGCCACAAAAGACUAGAAGGCGGGCAACCCA”, the “apparent Kd” value under setting [5] amounted to 0.0154 µM and the “apparent Kd” value under setting [6] was determined as 0.0112 µM.

For the sequence “UUGAUUACCCAAGCGUGAUGGUCCUAGGAACGAGGACCGGUACGGCCGCCACUCGCAAGCAAACAUGAGGAUCACCCAUGUUUAU”, the “apparent Kd” value was determined as 0.0131 µM under setting [7] and 0.023 µM under setting [8].
